Data as given in ChEMBL document CHEMBL4680082 (J Med Chem, 2016).
pEC50: −log10 of the molar value. Where “and” joins values, the source holds several entries; their conditions need not be identical. Equal entries are not always repeated.

Key:
[1] = target: T1, 5-hydroxytryptamine receptor 2C (Homo sapiens) (UniProt P28335); test: Agonist activity at human 5-HT2C receptor expressed in human Flp-In-293 cells assessed as induction of calcium flux by measuring log (Emax/EC50) incubated for 1 hr by Fluo-4 direct dye based FLIPR assay; format: functional, cell-based
T1 sequence (whole entry): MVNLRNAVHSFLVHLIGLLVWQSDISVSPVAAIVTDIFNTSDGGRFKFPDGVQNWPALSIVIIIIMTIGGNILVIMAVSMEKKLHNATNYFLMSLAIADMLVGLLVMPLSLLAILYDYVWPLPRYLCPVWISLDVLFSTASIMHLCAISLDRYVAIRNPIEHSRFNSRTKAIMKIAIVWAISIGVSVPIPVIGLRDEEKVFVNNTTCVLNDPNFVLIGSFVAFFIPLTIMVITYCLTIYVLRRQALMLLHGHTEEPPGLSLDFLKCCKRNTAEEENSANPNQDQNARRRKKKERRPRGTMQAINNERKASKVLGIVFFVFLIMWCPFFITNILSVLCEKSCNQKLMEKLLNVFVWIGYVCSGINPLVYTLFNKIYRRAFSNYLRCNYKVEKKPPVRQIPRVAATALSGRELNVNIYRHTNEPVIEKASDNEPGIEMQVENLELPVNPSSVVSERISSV

[2] = target: T2, 5-hydroxytryptamine receptor 2C (Homo sapiens, UniProt P28335);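 note: Agonist-induced calcium flux in Flp-In-293 cells expressing the human receptor, read by FLIPR with Fluo-4 Direct dye after 1 hr incubation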
T2 sequence (P28335 whole entry): T1 sequence (whole entry)

[3] = target: T3, 5-hydroxytryptamine receptor 2B (Homo sapiens, UniProt P41595)
T3 sequence (P41595 whole entry): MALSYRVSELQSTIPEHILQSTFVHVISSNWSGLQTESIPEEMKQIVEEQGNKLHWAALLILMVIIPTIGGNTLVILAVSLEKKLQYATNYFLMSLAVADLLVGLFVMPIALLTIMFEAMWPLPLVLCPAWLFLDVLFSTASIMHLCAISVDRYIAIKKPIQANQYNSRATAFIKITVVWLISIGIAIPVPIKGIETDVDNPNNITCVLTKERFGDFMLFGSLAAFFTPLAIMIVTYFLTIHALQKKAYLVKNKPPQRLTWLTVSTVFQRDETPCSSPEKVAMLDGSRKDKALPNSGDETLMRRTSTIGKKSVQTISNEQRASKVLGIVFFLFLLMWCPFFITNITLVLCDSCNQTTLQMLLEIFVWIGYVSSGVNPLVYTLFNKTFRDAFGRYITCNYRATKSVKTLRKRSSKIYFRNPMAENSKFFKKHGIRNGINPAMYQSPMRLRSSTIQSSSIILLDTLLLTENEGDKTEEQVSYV

[4] = target: T4, 5-hydroxytryptamine receptor 2A (Homo sapiens, UniProt P28223)
T4 sequence (P28223 whole entry): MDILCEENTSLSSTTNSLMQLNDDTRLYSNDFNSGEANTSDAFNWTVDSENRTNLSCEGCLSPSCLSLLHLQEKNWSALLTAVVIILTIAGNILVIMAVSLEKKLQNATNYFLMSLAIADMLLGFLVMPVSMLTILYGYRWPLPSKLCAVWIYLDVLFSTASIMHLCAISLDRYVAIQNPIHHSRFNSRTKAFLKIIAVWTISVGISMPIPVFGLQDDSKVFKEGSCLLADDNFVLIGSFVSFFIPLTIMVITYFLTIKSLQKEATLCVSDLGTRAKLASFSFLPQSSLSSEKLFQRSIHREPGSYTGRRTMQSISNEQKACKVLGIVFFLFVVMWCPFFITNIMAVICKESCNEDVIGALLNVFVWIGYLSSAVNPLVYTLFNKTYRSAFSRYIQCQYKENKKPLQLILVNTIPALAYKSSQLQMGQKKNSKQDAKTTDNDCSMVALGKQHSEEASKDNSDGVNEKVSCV

[5] = target: T3, 5-hydroxytryptamine receptor 2B; test: Agonist activity at human 5-HT2B receptor expressed in human Flp-In-293 cells assessed as induction of calcium flux incubated for 1 hr by Fluo-4 direct dye based FLIPR assay relative to 5-HT; format: functional, cell-based
[6] = target: T4, 5-hydroxytryptamine receptor 2A; test: Agonist activity at human 5-HT2A receptor expressed in human Flp-In-293 cells assessed as induction of calcium flux by measuring log(Emax/EC50) incubated for 1 hr by Fluo-4 direct dye based FLIPR assay; format: functional, cell-based
[7] = target: T1, 5-hydroxytryptamine receptor 2C (Homo sapiens); test: Agonist activity at human 5-HT2C receptor expressed in human Flp-In-293 cells assessed as induction of calcium flux incubated for 1 hr by Fluo-4 direct dye based FLIPR assay relative to 5-HT; format: functional, cell-based; conditions: filed as agonist
[8] = target: T4, 5-hydroxytryptamine receptor 2A; test: Agonist activity at human 5-HT2A receptor expressed in human Flp-In-293 cells assessed as induction of calcium flux incubated for 1 hr by Fluo-4 direct dye based FLIPR assay relative to 5-HT; format: functional, cell-based
[9] = target: T3, 5-hydroxytryptamine receptor 2B; test: Agonist activity at human 5-HT2B receptor expressed in human Flp-In-293 cells assessed as induction of calcium flux by measuring log(Emax/EC50) incubated for 1 hr by Fluo-4 direct dye based FLIPR assay; format: functional, cell-based
[10] = target: T1, 5-hydroxytryptamine receptor 2C (Homo sapiens); test: Agonist activity at human 5-HT2C INI receptor expressed in human Flp-In-293 cells assessed as induction of calcium flux incubated for 1 hr by Fluo-4 direct dye based FLIPR assay relative to 5-HT; format: functional, cell-based; conditions: filed as agonist
Method in brief: (§1)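 Calcium flux in Flp-In-293 cells stably expressing the human 5-HT2C INI isoform, Fluo-4 Direct loading for 1 h at 37 °C. Drug dilutions identical to those in the parallel Tango assay, 300 s read at 1 read/s, normalized to % 5-HT. Triplicate, mean ± SEM (n = 3). Bias factors were calculated from change in relative activity, log(Emax/EC50).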

[11] = target: T1, 5-hydroxytryptamine receptor 2C (Homo sapiens); test: Agonist activity at human 5-HT2C INI receptor expressed in human HEK293 cells assessed as induction of beta-arrestin-2 recruitment incubated for 20 hrs by Tango assay relative to 5HT; format: cell-based
Method in brief: (§2)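 Tango assay in HTLA cells (HEK line expressing TEV-fused β-arrestin-2 and tTA-driven luciferase) transfected with 5-HT2C INI–tTA fusion carrying a TEV site. Cells were stimulated with the same dilutions used for FLIPR, 20 h at 37 °C and 5% CO2, then lysed with Bright-Glo for 20 min at room temperature and read by luminescence. Data normalized to % 5-HT and fitted sigmoidally; n = 3 in triplicate. Bias from log(Emax/EC50).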

[12] = target: T2, 5-hydroxytryptamine receptor 2C; test: Agonist activity at human 5-HT2C INI receptor expressed in human Flp-In-293 cells assessed as induction of calcium flux incubated for 1 hr by Fluo-4 direct dye based FLIPR assay; format: functional, cell-based; method in brief: as §1
[13] = target: T2, 5-hydroxytryptamine receptor 2C; test: Agonist activity at human 5-HT2C INI receptor expressed in human HEK293 cells assessed as induction of beta-arrestin-2 recruitment incubated for 20 hrs by Tango assay; format: cell-based; conditions: for pEC50: read-out: EC50; method in brief: as §2

| Structure (SMILES) | pEC50 [2] | pEC50 [3] | pEC50 [4] | Emax [7] [%] | also measured |
| --- | --- | --- | --- | --- | --- |
| COc1ccc2c(c1[C@@H]1C[C@H]1CN)CCO2 | 7.72 | 6.55 | 6.53 | 102 | log(ratio) [1]: 7.73; Emax ([5]; filed as agonist): 45%; log(ratio) [6]: 6.35; Emax ([8]; filed as agonist): 66%; log(ratio) [9]: 6.21 |
| C=C(F)COc1ccc2occc2c1[C@@H]1C[C@H]1CN | 7.00 | 6.23 | – | 93 | Emax [5]: 29% |
| CC(C)Oc1ccc2occc2c1[C@@H]1C[C@H]1CN | 7.68 | 6.34 | 6.03 | 97 | log(ratio) [1]: 7.66; Emax [5]: 25%; log(ratio) [6]: 5.61; Emax [8]: 38%; log(ratio) [9]: 5.74 |
| CCc1cc2c([C@@H]3C[C@H]3CN)c(OCC3CC3)ccc2o1 | 6.35 | – | – | 69 | – |
| CCOc1ccc2oc(CC)cc2c1[C@@H]1C[C@H]1CN | 6.94 | – | – | 76 | – |
| CCCOc1ccc2occc2c1[C@H]1C[C@@H]1CN | 8.00 | – | 6.41 | 98 | – |
| C=CCOc1ccc2c(c1[C@@H]1C[C@H]1CN)CCO2 | 7.03 | – | – | 90 | – |
| CCCOc1ccc2occc2c1[C@@H]1C[C@H]1CN | 7.06 | – | – | 88 | – |
| C=C(C)COc1ccc2occc2c1[C@H]1C[C@@H]1CN | 7.60 | 6.82 | 6.59 | 99 | Emax ([5]; filed as agonist): 40% |
| CCOc1ccc2c(c1[C@@H]1C[C@H]1CN)CCO2 | 7.39 | 6.11 | 6.01 | 105 | log(ratio) [1]: 7.41; Emax [5]: 30%; log(ratio) [6]: 5.55; Emax [8]: 35%; log(ratio) [9]: 5.58 |
| CCOc1ccc2c(c1[C@H]1C[C@@H]1CN)CCO2 | 8.57 | 7.23 and 7.27 | 6.95 | 106 | log(ratio) [1]: 8.59; Emax ([5]; filed as agonist): 58%; log(ratio) [6]: 6.86; Emax ([8]; filed as agonist): 81%; log(ratio) [9]: 7.03 |
| C=C(F)COc1ccc2occc2c1[C@H]1C[C@@H]1CN | 8.04 | 6.89 | 6.45 | 103 | Emax [5]: 38% |
| CCc1cc2c([C@@H]3C[C@H]3CN)c(OCCF)ccc2o1 | 7.09 | – | – | 84 | – |
| CCOc1ccc2occc2c1[C@@H]1C[C@H]1CN | 7.59 | – | 6.23 | 107 | Emax [8]: 15% |
| C=C(C)COc1ccc2occc2c1[C@@H]1C[C@H]1CN | 6.58 | 6.13 | – | 70 | Emax [5]: 33% |
| CCc1cc2c([C@H]3C[C@@H]3CN)c(OCC3CC3)ccc2o1 | 6.86 | – | – | 101 | – |
| COc1ccc2occc2c1[C@@H]1C[C@H]1CN | 8.17 and 8.18 | 6.14 | 6.96 | 96 | log(ratio) [1]: 8.16; Emax ([5]; filed as agonist): 55%; log(ratio) [6]: 6.78; Emax ([8]; filed as agonist): 66%; log(ratio) [9]: 5.88 |
| CCc1cc2c([C@@H]3C[C@H]3CN)c(OC)ccc2o1 | 7.00 | – | – | 88 | – |
| CC(C)Oc1ccc2occc2c1[C@H]1C[C@@H]1CN | 8.21 | 6.76 | 6.53 | 99 | log(ratio) [1]: 8.2; Emax [5]: 39%; log(ratio) [6]: 6.42; Emax ([8]; filed as agonist): 79%; log(ratio) [9]: 6.35 |
| NC[C@@H]1C[C@H]1c1c(OCC2CC2)ccc2occc12 | 6.95 | 6.29 and 6.28 | – | 87 | Emax [5]: 27% |

| Structure (SMILES) | pEC50 [2] | pEC50 [3] | pEC50 [4] | Emax [7] [%] | also measured |
| --- | --- | --- | --- | --- | --- |
| CCc1cc2c([C@H]3C[C@@H]3CN)c(OCCF)ccc2o1 | 7.96 | 6.26 | 5.66 | 106 | Emax [10]: 93%; Emax ([11]; filed as agonist): 50%; pEC50 [12]: 7.66; pEC50 [13]: 7.02 |
| NC[C@H]1C[C@@H]1c1c(OCC2CC2)ccc2c1CCO2 | 7.59 | 6.57 | 6.12 | 95 | – |
| C=CCOc1ccc2c(c1[C@H]1C[C@@H]1CN)CCO2 | 7.96 | 6.59 | 6.21 | 101 | Emax [10]: 93%; Emax [11]: 35%; pEC50 [12]: 7.59; pEC50 [13]: 6.57 |
| C=CCOc1ccc2occc2c1[C@H]1C[C@@H]1CN | 8.28 | 6.46 | 6.67 | 103 | Emax [10]: 92%; Emax [11]: 25%; pEC50 [12]: 8.06; pEC50 [13]: 7.70 |
| CCc1cc2c([C@H]3C[C@@H]3CN)c(OC)ccc2o1 | 8.57 | 7.22 | 6.03 | 101 | – |
| CCOc1ccc2occc2c1[C@H]1C[C@@H]1CN | 8.59 | 7.08 | 6.95 | 106 | Emax ([8]; filed as agonist): 74% |
| C[C@H]1CNCCc2ccc(Cl)cc21 | – | – | – | – | Emax ([11]; filed as agonist): 91% |
| CCCOc1ccc2c(c1[C@@H]1C[C@H]1CN)CCO2 | 7.02 | – | – | 94 | – |
| CCOc1ccc2oc(CC)cc2c1[C@H]1C[C@@H]1CN | 7.82 | 6.51 | 5.58 and 5.59 | 100 | – |
| CCCOc1ccc2c(c1[C@H]1C[C@@H]1CN)CCO2 | 7.70 | 6.59 | 6.13 | 104 | – |
| NC[C@@H]1C[C@H]1c1c(OCC2CC2)ccc2c1CCO2 | 6.55 | – | – | 65 | – |
| C=CCOc1ccc2oc(CC)cc2c1[C@H]1C[C@@H]1CN | 7.64 | 6.36 | – | – | pEC50 [12]: 7.60; pEC50 [13]: 7.52 |
| C=CCOc1ccc2occc2c1[C@@H]1C[C@H]1CN | 7.25 | – | – | 101 | – |
| NC[C@@H]1C[C@H]1c1c(OCCF)ccc2occc12 | 7.48 | 6.35 | 6.41 | 98 | Emax [5]: 34%; Emax [8]: 22% |
| CCCOc1ccc2oc(CC)cc2c1[C@H]1C[C@@H]1CN | 7.09 | – | – | – | – |
| NC[C@@H]1C[C@H]1c1c(OCCF)ccc2c1CCO2 | 6.52 | – | 5.71 | 79 | Emax ([8]; filed as agonist): 55% |
| NC[C@H]1C[C@@H]1c1c(OCCF)ccc2c1CCO2 | 7.14 | – | 5.63 | 76 | Emax [10]: 93%; Emax ([11]; filed as agonist): 42%; Emax ([8]; filed as agonist): 63%; pEC50 [12]: 7.39; pEC50 [13]: 6.50; EC50 ([13]; read-out: pEC50 (converted)): 324 nM |
| COc1ccc2occc2c1[C@H]1C[C@@H]1CN | 8.80 | 6.95 | 7.43 | 93 | log(ratio) [1]: 8.76; Emax ([5]; filed as agonist): 64%; log(ratio) [6]: 7.37; Emax ([8]; filed as agonist): 86%; log(ratio) [9]: 6.76 |
| COc1ccc2c(c1[C@H]1C[C@@H]1CN)CCO2 | 8.05 | 7.11 | 6.93 | 101 | log(ratio) [1]: 8.05; Emax ([5]; filed as agonist): 70%; log(ratio) [6]: 6.89; Emax ([8]; filed as agonist): 90%; log(ratio) [9]: 6.96 |
| NC[C@H]1C[C@@H]1c1c(OCC2CC2)ccc2occc12 | 7.92 | 6.74 | 6.34 | 99 | Emax [5]: 27% |
